Calls of active or inactive are those of the source. No cut-off for these calls is given here.
Legend:
Influenza A virus [1] = test: Antiviral activity against Influenza A virus (A/Puerto Rico/8/1934(H1N1)) infected in Kunming mouse assessed as improvement in body weight at 20 to 40 ug/day dosed intranasally starting 4 hrs after viral challenge and continued for 7 days and measured up to day 14 by plaque assay; format: functional, organism-based
How it was run: (§1)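 Groups of 10 female Kunming mice were infected intranasally with PR8 (1000 PFU/mouse) on day 0 and dosed once daily for seven days. Weight and clinical signs were recorded daily. Mice losing more than 25% of pre-infection weight were scored dead and euthanized; survivors were killed on day 14.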

[2] = Cumulative drug excretion in rat feces at 0.35mg/kg, iv administered as single dose measured after 72 hrs; format: ADME, organism-based; conditions: faeces, read-out: Drug excretion
How it was run: (§2)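 Single oral (gavage, 0.5% CMC-Na) or iv (tail vein, PEG400) dosing was given to male Kunming mice or Sprague Dawley rats held in metabolic cages. Urine and feces were collected at intervals to 72 h. Feces were dried, ground and homogenized in water (1:9 w/v). Samples were precipitated with acetonitrile containing internal standard and analysed by LC-MS/MS.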

Influenza A virus [3] = test: Antiviral activity against Influenza A virus (A/Puerto Rico/8/1934(H1N1)) infected in Kunming mouse assessed as decrease in pulmonary viral titers at 5 to 10 mg/kg/day, po starting 4 hrs after viral challenge and continued for 4 days by plaque assay; format: functional, organism-based
How it was run: (§3)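 Four-week-old female Kunming mice were infected intranasally with PR8 (500 PFU/mouse in 40 µL PBS), randomized, and dosed once daily orally or intranasally. On day 4 the mice were euthanized; lungs were removed, weighed, homogenized in PBS, and titrated by plaque assay.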

[4] = Tmax in mouse at 5 mg/kg, po administered as single dose; format: ADME, organism-based; conditions: in vivo
How it was run: (§4)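 Male Kunming mice (20–25 g) and male SD rats (180–220 g) were fasted 12 h before dosing. Compound was suspended in 0.5% CMC-Na and given by gavage (5 mg/kg mice, 3.5 mg/kg rats), or dissolved in PEG400 and given iv via tail vein (0.5 mg/kg mice, 0.35 mg/kg rats). Plasma was sampled from 5 min to 24 h and analysed by LC-MS/MS (n=3). F = AUCoral/AUCiv.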

[5] = AUC (0 to t) in mouse at 0.5 mg/kg, iv administered as single dose; format: ADME, organism-based; conditions: in vivo
How it was run: (§5)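 Male Kunming mice (20-25 g) and male Sprague Dawley rats (180-220 g) were fasted 12 h before dosing. Oral dosing was by gavage as a suspension in 0.5% sodium carboxymethyl cellulose; iv dosing was via tail vein in PEG400. Serial plasma samples were taken to 24 h, protein-precipitated with acetonitrile plus N-CH3 internal standard, and quantified by LC-MS/MS (n=3). Bioavailability = AUCoral/AUCiv.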

Influenza A virus [6] = test: Antiviral activity against Influenza A virus (A/Puerto Rico/8/1934(H1N1)) infected in MDCK cells pre-incubated for 1 hr before assay and incubated for 3 days by crystal violet staining based plaque assay; format: functional, organism-based
How it was run: (§6)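 Confluent MDCK monolayers were exposed to 10-fold serial virus dilutions for 1 h at 37 °C, then washed. The overlay was DMEM with 1.5% agarose, 0.02% DEAE-dextran and 1 µg/ml TPCK-trypsin. After 3 days at 37 °C in 5% CO2, cells were fixed with 0.05% glutaraldehyde, stained with 1% crystal violet in 20% ethanol, and plaques were counted.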

Influenza A virus [7] = test: Antiviral activity against Influenza A virus (A/Puerto Rico/8/1934(H1N1)) infected in Kunming mouse assessed as decrease in pulmonary viral titers at 20 to 40 ug/day dosed intranasally starting 4 hrs after viral challenge and continued for 4 days by plaque assay; format: functional, organism-based; how it was run: as §3
[8] = biological target: Hemagglutinin (Influenza A virus (A/Puerto Rico/8/1934(H1N1)), UniProt P03452); test: Binding affinity to Influenza A virus (A/Puerto Rico/8/1934(H1N1)) Hemagglutinin at 1.5625 to 50 uM by SPR assay; conditions: read-out: Kd
How it was run: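 HA protein was immobilized on CM5 chips. Compound (50, […], 12.5, 6.25, 3.125, 1.5625 µM) was injected for 2 min, followed by a 10-min PBST wash and regeneration with 2 mM NaOH for 30 s. Runs were at 25 °C with 2 µl/s flow, using a blank HA-free reference channel. KD was obtained from kinetic fitting.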

Influenza A virus [9] = test: Antiviral activity against Influenza A virus (A/Puerto Rico/8/1934(H1N1)) infected in MDCK cells by HA assay; format: functional, organism-based
How it was run: (§7)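 MDCK cells were infected at high moi (≈3.0 PFU/cell). Virus-containing supernatants were serially diluted 2-fold and mixed with an equal volume of 1% chicken red blood cells. After 60 min at 4 °C, wells were scored for button sedimentation versus opaque agglutination to give titers.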

Influenza A virus [10] = test: Antiviral activity against Influenza A virus (A/Aichi/2/1968(H3N2)) infected in MDCK cells incubated for 3 days by crystal violet staining based plaque assay; format: functional, organism-based; conditions: 72 h; how it was run: as §6
[11] = Toxicity in Influenza A virus (A/Puerto Rico/8/1934(H1N1)) infected Kunming mouse assessed as induction of body weight loss at 5 to 10 mg/kg/day, po starting 4 hrs after viral challenge and continued for 7 days by plaque assay; format: organism-based; conditions: in vivo
[12] = Cytotoxicity in dog MDCK cells assessed as reduction in cell viability incubated for 48 hrs by crystal violet staining based assay; design: species or system Canis lupus familiaris
[13] = Cumulative drug excretion in rat urine at 0.35mg/kg, iv administered as single dose measured after 72 hrs; format: ADME, organism-based; conditions: read-out: Drug excretion; how it was run: as §2
[14] = Cmax in rat at 3.5 mg/kg , po administered as single dose; format: ADME, organism-based; design: dose 3.5 mg/kg, route oral; conditions: in vivo; how it was run: as §5
Influenza A virus [15] = test: Antiviral activity against Influenza A virus (A/California/04/2009(H1N1)) infected in MDCK cells by HA assay; format: functional, organism-based; how it was run: as §7
[16] = Metabolic stability in rat liver microsomes at 2 uM after 60 mins; format: ADME, Microsome; conditions: read-out: Stability
How it was run: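 Mouse, rat or human liver microsomes (final 0.5 mg/mL protein) were preincubated with an NADPH-regenerating system in 50 mM Tris-HCl pH 7.4 at 37 °C for 5 min. Compound was added at 2 µM final and incubated at 37 °C; NADPH-free incubations served as controls. Reactions were quenched with acetonitrile plus internal standard at 60 min. Percent remaining was measured by LC-MS/MS (n=3).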

Influenza A virus [17] = test: Antiviral activity against Influenza A virus (A/California/04/2009(H1N1)) infected in MDCK cells incubated for 3 days by crystal violet staining based plaque assay; format: functional, organism-based; conditions: 72 h; how it was run: as §6
Influenza A virus [18] = test: Antiviral activity against Influenza A virus Virginia/ATCC1/2009 infected in MDCK cells incubated for 3 days by crystal violet staining based plaque assay; format: functional, organism-based; conditions: Virginia/ATCC1/2009, MDCK, 72 h; how it was run: as §6
Influenza A virus [19] = test: Antiviral activity against Influenza A virus (A/Puerto Rico/8/1934(H1N1)) infected in Kunming mouse assessed as improvement in body weight at 5 to 10 mg/kg/day, po starting 4 hrs after viral challenge and continued for 7 days and measured up to day 14 by plaque assay; format: functional, organism-based; how it was run: as §1
[20] = Toxicity in Kunming mouse assessed as effect on creatinine level at 5 to 10 mg/kg/day, po for 7 days; format: organism-based; conditions: in vivo, 168 h
How it was run: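 Male Kunming mice (20–25 g) received compound orally at 5 or 10 mg/kg/day, suspended in 0.5% sodium carboxymethyl cellulose, once daily for 7 days; controls received vehicle. Serum was collected under isoflurane 24 h after the last dose. AST, ALT, CR, BUN, LDH, CK and CK-MB were measured with commercial kits.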

[21] = Tmax in rat at 3.5 mg/kg , po administered as single dose; format: ADME, organism-based; conditions: in vivo; how it was run: as §4

Sequence of Hemagglutinin (Influenza A virus (A/Puerto Rico/8/1934(H1N1)), UniProt P03452) (P03452 whole entry): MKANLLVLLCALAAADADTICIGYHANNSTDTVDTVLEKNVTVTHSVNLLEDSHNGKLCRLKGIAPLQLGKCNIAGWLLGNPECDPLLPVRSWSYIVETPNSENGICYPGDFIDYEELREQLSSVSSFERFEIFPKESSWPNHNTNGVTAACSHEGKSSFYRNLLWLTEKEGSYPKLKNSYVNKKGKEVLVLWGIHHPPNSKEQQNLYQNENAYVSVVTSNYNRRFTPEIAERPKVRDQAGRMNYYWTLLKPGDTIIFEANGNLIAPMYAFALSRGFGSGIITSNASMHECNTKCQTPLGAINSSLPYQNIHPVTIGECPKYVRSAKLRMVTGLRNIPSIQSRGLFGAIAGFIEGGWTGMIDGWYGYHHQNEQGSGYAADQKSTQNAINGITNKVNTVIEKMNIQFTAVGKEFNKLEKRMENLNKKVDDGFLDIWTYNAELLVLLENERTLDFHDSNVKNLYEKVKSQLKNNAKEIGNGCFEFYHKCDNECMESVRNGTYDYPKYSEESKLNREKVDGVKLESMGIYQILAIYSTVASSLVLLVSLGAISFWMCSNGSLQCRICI

Structure (SMILES): CC(=O)c1cc(C)c(O)c(Cc2[nH]c3ccccc3c2Cc2c(O)c(C)cc(C(C)=O)c2O)c1O
- Activity (Influenza A virus [1]): Active
- dose excreted at 72 h [2]: 7.2%
- Activity (Influenza A virus [3]): Active
- Tmax [4]: 4 h
- AUC(0-t) [5]: 269 ng·h/mL
- Activity (Influenza A virus [6]): Dose-dependent effect
- Activity (Influenza A virus [7]): Active
- Kd [8]: 6.3 µM
- Activity (Influenza A virus [9]): Dose-dependent effect
- IC50 (Influenza A virus [10]): < 13 µg/mL
- Activity [11]: Non-Toxic
- CC50 at 48 h [12]: 1470 µM
- dose excreted at 72 h [13]: 0.006%
- Cmax [14]: 287 ng/mL
- Activity (Influenza A virus [15]): Dose-dependent effect
- remaining at 1 h, 2 µM [16]: 36.6%
- IC50 (Influenza A virus [17]): < 13 µg/mL
- IC50 (Influenza A virus [18]): < 13 µg/mL
- Activity (Influenza A virus [19]): Active
- Activity [20]: Non-Toxic
- Tmax [21]: 4.3 h

From ChEMBL document CHEMBL4619773, “Chemoreactive-Inspired Discovery of Influenza A Virus Dual Inhibitor to Block Hemagglutinin-Mediated Adsorption and Membrane Fusion” (J Med Chem, 2020)
